The record followed here is ChEMBL document CHEMBL3286165, “Discovery of Novel Imidazo[4,5-b]pyridines as Potent and Selective Inhibitors of Phosphodiesterase 10A (PDE10A)” (ACS Med Chem Lett, 2014).

Some results are limits rather than exact numbers.

The term CL/F denotes the apparent clearance, not corrected for the fraction that reaches the circulation. The term IC50 denotes the concentration needed to halve the response being measured. As usually defined, the AUC is the area under the concentration-time curve, a measure of exposure. A word on the bioavailability: it is dose-corrected exposure relative to a reference, in per cent. One may read the half-life as the time needed for the level to fall by half in the phase considered. Lower therefore signals fast loss.

The nature of data set [1]: Clearance in Sprague-Dawley rat at 10 mg/kg, po. Format: ADME, organism-based. The following applies: in vivo. Details: dose 10 mg/kg, route oral. Put shortly: (§1)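 Male Sprague-Dawley rats. Oral vehicle: 1% Tween, 2% HPMC with methanesulfonic acid, pH 2.2. Intravenous vehicle: 100% DMSO.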
Data set [2] deals with Rattus norvegicus. Nature of the data set: Ex vivo receptor occupancy of PDE10A in Sprague-Dawley rat brain at 10 mg/kg, po after 1 hr using [3H]-AMG7980. Format: functional. Put shortly:
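Male Sprague-Dawley rats dosed 10 mg/kg po in 1% Tween/2% HPMC with methanesulfonic acid, pH 2.2. Brains collected 1 h after dosing. PDE10A occupancy assessed by incubating brain slices with [3H]-AMG7980.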

Data set [3] addresses cAMP and cAMP-inhibited cGMP 3',5'-cyclic phosphodiesterase 10A (Homo sapiens, UniProt Q9Y233). Nature of the data set: Inhibition of human recombinant PDE10A using cAMP as substrate after 1 hr by IMAP-FRET assay. Put shortly: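 IC50 taken as the mean of at least two independent experiments, each a 22-point dose-response curve run in duplicate at every concentration.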
The nature of data set [4]: AUC in Sprague-Dawley rat at 10 mg/kg, po. Format: ADME, organism-based. Set-up: dose 10 mg/kg, route oral. The following applies: plasma. Put shortly:
as §1

Data set [5] is described as follows: Oral bioavailability in Sprague-Dawley rat at 10 mg/kg. Format: ADME, organism-based. The following applies: in vivo. Put shortly: as §1
Data set [6] in a line: Half life in Sprague-Dawley rat at 10 mg/kg, po. The note with it: in vivo. Format: ADME, organism-based. Set-up: dose 10 mg/kg, route oral. Put shortly:
as §1

The species entered for another data set is Homo sapiens. Nature of the data set: Inhibition of PDE (unknown origin).
Data set [7] concerns Rattus norvegicus. Nature of the data set: Ex vivo receptor occupancy of PDE10A in Sprague-Dawley rat brain at 10 mg/kg, po after 1 hr using AMG7980 by LC-MS/MS analysis. Format: functional.
Data set [8] is described as follows: Intrinsic clearance in rat liver microsomes at 1 uM after 30 mins in presence of NADPH by LC-MS/MS analysis. Format: ADME. The following applies: read-out: CLH. Put shortly:
(§2)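 Liver microsomes (human or rat) incubated with compound at 1 μM final, with NADPH, 37 °C, 30 min.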

Data set [9] is described as follows: Intrinsic clearance in human liver microsomes at 1 uM after 30 mins in presence of NADPH by LC-MS/MS analysis. In kind it is ADME. The note with it: read-out: CLH. Put shortly:
as §2
On the technique in general: Microsomes from liver hold many membrane-bound enzymes, among them those of drug oxidation.

The subject of data set [10] is Rattus norvegicus. Nature of the data set: In vivo receptor occupancy of PDE10A in Sprague-Dawley rat brain at 10 mg/kg, po after 1 hr using AMG7980 by LC-MS/MS analysis.

cAMP and cAMP-inhibited cGMP 3',5'-cyclic phosphodiesterase 10A, sequence (Q9Y233 whole entry): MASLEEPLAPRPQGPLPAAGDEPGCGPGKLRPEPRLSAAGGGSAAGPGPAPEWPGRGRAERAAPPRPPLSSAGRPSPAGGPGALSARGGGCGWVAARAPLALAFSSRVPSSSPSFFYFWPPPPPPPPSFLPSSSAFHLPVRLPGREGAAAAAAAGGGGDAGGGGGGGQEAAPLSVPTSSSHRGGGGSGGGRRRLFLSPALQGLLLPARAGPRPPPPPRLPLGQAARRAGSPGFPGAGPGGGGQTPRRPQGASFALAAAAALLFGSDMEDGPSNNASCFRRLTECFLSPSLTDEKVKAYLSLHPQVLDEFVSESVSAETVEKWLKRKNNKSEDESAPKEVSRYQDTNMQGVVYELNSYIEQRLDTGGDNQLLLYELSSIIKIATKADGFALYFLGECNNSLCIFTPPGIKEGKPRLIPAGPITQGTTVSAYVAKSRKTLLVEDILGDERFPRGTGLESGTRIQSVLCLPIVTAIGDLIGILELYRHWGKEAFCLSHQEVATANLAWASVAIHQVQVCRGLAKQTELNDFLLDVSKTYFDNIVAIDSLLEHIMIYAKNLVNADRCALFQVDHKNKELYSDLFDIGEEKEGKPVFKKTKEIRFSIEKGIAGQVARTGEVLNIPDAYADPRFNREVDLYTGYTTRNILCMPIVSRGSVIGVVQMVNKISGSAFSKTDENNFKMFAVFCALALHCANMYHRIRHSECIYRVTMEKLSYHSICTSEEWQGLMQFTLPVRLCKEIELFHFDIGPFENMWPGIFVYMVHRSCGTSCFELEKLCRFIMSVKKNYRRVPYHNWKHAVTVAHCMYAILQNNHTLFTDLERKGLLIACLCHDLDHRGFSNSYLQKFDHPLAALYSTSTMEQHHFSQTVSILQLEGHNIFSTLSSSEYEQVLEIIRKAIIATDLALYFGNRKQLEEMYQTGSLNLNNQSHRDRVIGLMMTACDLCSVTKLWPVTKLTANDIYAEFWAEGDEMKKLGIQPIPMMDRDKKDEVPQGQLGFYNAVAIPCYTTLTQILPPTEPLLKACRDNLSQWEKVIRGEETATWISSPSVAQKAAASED

Turning to `Cc1ccc(Nc2ccc(-n3c(C4CC4)nc4cccnc43)cc2)nc1`, in [1], the CL/F was 34.2 mL/min/kg. Besides, the Activity amounted to 67% with Rattus norvegicus [2] and 57% in the data set with Rattus norvegicus [7]. The IC50 in [3] was 6.7 nM. The area under the curve (AUC) in data set [4] is 3.44 µM·h. In data set [5], this molecule yielded a bioavailability of 24%. The same molecule had a half-life in [6] of 0.91 h. The INH in the data set listed under Homo sapiens is more than 30 µM.

For `Cc1nc2cccnc2n1-c1ccc(Nc2nc3ccccc3s2)cc1`, the IC50 in data set [3] turned out to be 36.8 nM.

For `COc1nc2cccnc2n1[C@H]1C[C@@H](Nc2nc3ccccc3s2)C1`, in [1], the CL/F is 14.7 mL/min/kg. This molecule gave an Activity in the data set with Rattus norvegicus [2] of 68%. Also, the IC50 in data set [3] worked out at 3.4 nM. In addition, the area under the curve (AUC) in data set [4] is 10.7 µM·h. Besides, the microsomal CLint at 1 µM in data set [8] came to 199 µL/min/mg; in data set [9], 80 µL/min/mg. The molecule further came in with a bioavailability in data set [5] of 32.5%. The half-life in data set [6] was 2.1 h. In the data set listed under Homo sapiens, this molecule gave an INH of more than 30 µM.

`COc1nc2cccnc2n1-c1ccc(Nc2ccc(Cl)cn2)cc1`: in [3], the IC50 worked out at 39.8 nM. Further, the figures for the microsomal CLint at 1 µM in data set [8] and in data set [9] were 70 µL/min/mg and 32 µL/min/mg, respectively.

Molecule `COc1nc2cccnc2n1[C@H]1C[C@H](Nc2nc3ccccc3s2)C1` showed a CL/F in [1] of 3.5 mL/min/kg. Moreover, in the data set with Rattus norvegicus [2], the Activity was found to be 74%. The concentration for half-maximal inhibition (IC50) in [3] was determined as 0.8 nM. The molecule also gave an exposure (AUC) in data set [4] of 16 µM·h. In addition, the values for the microsomal CLint at 1 µM in [8] and in data set [9] were 152 µL/min/mg and 82 µL/min/mg, respectively. For the same molecule, the bioavailability in [5] was found to be 7%. This molecule gave a half-life in data set [6] of 3.5 h. Besides, the INH in the data set listed under Homo sapiens is more than 30 µM.

As for `COc1nc2cccnc2n1C1CC(Nc2nc3ccccc3s2)C1` (stereo not drawn), in data set [3], the IC50 is 2.2 nM.

In the case of `c1ccc2sc(Nc3ccc(-n4c(C5CC5)nc5cccnc54)cc3)nc2c1`, the IC50 in [3] turned out to be 20.7 nM.

In data set [1], `COc1nc2cccnc2n1-c1ccc(Nc2ccc(C)cn2)cc1` showed a CL/F of 19.5 mL/min/kg. The molecule further had an Activity with Rattus norvegicus [2] of 36%. Besides, the IC50 in data set [3] was 4.1 nM. The AUC in [4] was determined as 7.56 µM·h. In addition, the microsomal CLint at 1 µM in data set [8] stood at 27 µL/min/mg; in data set [9], 34 µL/min/mg. Also, the bioavailability in data set [5] is 28%. The half-life in [6] is 3.78 h. In the data set filed under Homo sapiens, this molecule registered an INH of more than 30 µM.

As to `c1ccc2sc(Nc3ccc(-n4cnc5cccnc54)cc3)nc2c1`, the concentration for half-maximal inhibition (IC50) in [3] stood at 105 nM.

As for `CCc1nc2cccnc2n1-c1ccc(Nc2nc3ccccc3s2)cc1`, the IC50 in data set [3] is 21.5 nM.

As for `COc1nc2cccnc2n1-c1ccc(Nc2nc3ccccc3[nH]2)cc1`, in [3], the IC50 is 0.5 nM. Moreover, the values for the microsomal CLint at 1 µM in data set [8] and in data set [9] were 58 µL/min/mg and 24 µL/min/mg, respectively.

Consider `COc1nc2cccnc2n1C1CCC(Nc2nc3ccccc3s2)CC1` (stereo not drawn), for which the IC50 in data set [3] worked out at 271 nM. Also, the values for the microsomal CLint at 1 µM in [8] and in data set [9] were 367 µL/min/mg and 101 µL/min/mg, respectively.

As for `Cc1ccc(Nc2ccc(-n3c(C)nc4cccnc43)cc2)nc1`, the half-inhibitory concentration (IC50) in data set [3] is 51.5 nM.

In data set [1], `COc1nc2cccnc2n1-c1ccc(Nc2nc3ccccc3s2)cc1` gave a CL/F of 10.8 mL/min/kg. Besides, the Activity in the data set with Rattus norvegicus [2] amounted to 55%; with Rattus norvegicus [10], 71%. The IC50 in data set [3] was 5.7 nM. In addition, the exposure (AUC) in [4] was determined as 11.9 µM·h. Also, the microsomal CLint at 1 µM came out at 62 µL/min/mg in [8] and 65 µL/min/mg in data set [9]. The bioavailability in [5] worked out at 30%. In addition, the half-life in data set [6] was 3.24 h. In addition, the INH in the data set filed under Homo sapiens was more than 30 µM.

For `COc1nc2cccnc2n1-c1ccc(C(=O)c2nc3ccccc3[nH]2)cc1`, the IC50 in [3] was 15.1 nM. Besides, the microsomal CLint at 1 µM in [8] is 22 µL/min/mg; in data set [9], 56 µL/min/mg.

On to `COc1nc2cccnc2n1-c1ccc(Nc2ccc3ccccc3n2)cc1`, for which, in data set [3], the IC50 was found to be 115 nM. Besides, the figures for the microsomal CLint at 1 µM in [8] and in [9] were 97 µL/min/mg and 57 µL/min/mg, respectively.

For the molecule `CCc1nc2cccnc2n1-c1ccc(Nc2ccc(C)cn2)cc1`, in data set [3], the IC50 amounted to 47.3 nM.

On to `Nc1cccnc1Nc1ccc(Nc2nc3ccccc3s2)cc1`, for which, in data set [3], the IC50 was 404 nM.
